In ChEMBL document CHEMBL1124575, “Water-soluble third generation antitumor platinum complexes, [2,2-bis (aminomethyl)-1,3-propanediol-N,N']-[1,1-cyclobutanedicarboxylato (2-)-O,O']platinum(II) and [1,1-cyclobutanedicarboxylato(2-)-O,O'] [tetrahydro-4H-pyran-4,4-dimethanamine-N,N']platinum(II)” (J Med Chem, 1989):
Activity calls are given as the source filed them. The calls are words filed in the database; no cut-off is given here.

Experiments:
MX1 [1] = test: Percent tumor weight inhibition (TWI) in athymic mice at an optimal dose of 3 mg/kg in breast MX-1 cells; type: functional, organism-based; design: dose 3 mg/kg; settings: Mus musculus
L1210 [2] = test: Antitumor activity against murine tumor cells L1210 in BDF1 mice administered 6.2 mg/kg intraperitoneally on days 1,5, and 9 relative to tumor inoculation; type: functional, organism-based; design: dose 6.2 mg/kg; settings: Mus musculus, at 6.2 mg/kg
Summary of the method: (§1)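 L1210, cisplatin-resistant L1210 and P388 leukemias implanted in BDF1 mice and maintained per National Cancer Institute protocols. Drug given ip on days 1, 5 and 9 after inoculation, with 30-day observation. The end point is % ILS versus controls, with >25% needed for activity. Reduction of ILS or body weight by >15% is rated toxic.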

Colon 26 [3] = test: Antitumor activity against murine tumor cells Colon 26 in BALB / C mice administered 1 mg/Kg intraperitoneally on days 1,5, and 9 relative to tumor inoculation; type: functional; settings: Mus musculus
Summary of the method: (§2)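 Colon 26 carcinoma grown in Balb/C mice following National Cancer Institute protocols. Intraperitoneal dosing on days 1, 5 and 9 after tumor inoculation, with survival followed for 30 days. Activity is scored as % ILS over control mice, and ILS >25% is required. Toxicity is a >15% drop in ILS or body weight versus controls.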

Mus musculus [4] = test: Percent tumor weight inhibition (TWI) in athymic mice at an optimal dose of 3 mg/kg in […] cells; type: functional, organism-based; design: dose 3 mg/kg
L1210 [5] = test: Antitumor activity against murine tumor cells L1210 cisplatin resistant leukemia in BDF1 mice administered mg/Kg intraperitoneally on days 1,5, and 9 relative to tumor inoculation; In active; type: functional; settings: Mus musculus; summary of the method: as §1
P388 [6] = test: Antitumor activity against murine tumor cells, P388 in BDF1 mice administered 3 mg/kg intraperitoneally on days 1,5, and 9 relative to tumor inoculation; type: functional, organism-based; design: dose 3 mg/kg; settings: Mus musculus, at 3 mg/kg; summary of the method: as §1
B16 [7] = test: Antitumor activity against murine tumor cells B16 in C57BC mice administered 0.4 mg/kg intraperitoneally on days 1-9 relative to tumor inoculation; type: functional, organism-based; design: dose 0.4 mg/kg; settings: Mus musculus, at 0.4 mg/kg
Summary of the method: (§3)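 B16 melanoma in C57BC/6 mice, propagated per National Cancer Institute protocols. Drug given ip daily on days 1-9 after tumor inoculation, with observation for 60 days. Read-out is % increase in life span (ILS) over controls. ILS >25% counts as active. Treatment cutting ILS or body weight by >15% versus controls is rated toxic.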

[8] = Solubility in water; type: physicochemical; settings: buffer
L1210 [9] = test: Antitumor activity against murine tumor cells L1210 in BDF1 mice administered 3.1 mg/kg intraperitoneally on days 1,5, and 9 relative to tumor inoculation; type: functional, organism-based; design: dose 3.1 mg/kg; settings: Mus musculus, at 3.1 mg/kg; summary of the method: as §1
M5076 = test: Antitumor activity against murine tumor cells M5076 in BDF1 mice administered 3 mg/Kg intraperitoneally on days 1,5, and 9 relative to tumor inoculation; type: functional; settings: Mus musculus
P388 [10] = test: Antitumor activity against murine tumor cells, P388 in BDF1 mice administered 3.2 mg/Kg intraperitoneally on days 1,5, and 9 relative to tumor inoculation; type: functional; settings: Mus musculus; summary of the method: as §1
B16 [11] = test: Antitumor activity against murine tumor cells B16 in C57BC mice administered 6 mg/kg intraperitoneally on days 1-9 relative to tumor inoculation; type: functional, organism-based; design: dose 6 mg/kg; settings: Mus musculus, at 6 mg/kg; summary of the method: as §3
Colon 26 [12] = test: Antitumor activity against murine tumor cells Colon 26 in BALB / C mice administered 3.1 mg/Kg intraperitoneally on days 1,5, and 9 relative to tumor inoculation; type: functional; settings: Mus musculus; summary of the method: as §2
Colon 26 [13] = test: Antitumor activity against murine tumor cells Colon 26 in BALB / C mice administered 0.8 mg/Kg intraperitoneally on days 1,5, and 9 relative to tumor inoculation; type: functional; settings: Mus musculus; summary of the method: as §2
B16 [14] = test: Antitumor activity against murine tumor cells B16 in C57BC mice administered 0.2 mg/Kg intraperitoneally on days 1-9 relative to tumor inoculation; type: functional; settings: Mus musculus; summary of the method: as §3
B16 [15] = test: Antitumor activity against murine tumor cells B16 in C57BC mice administered 1.5 mg/Kg intraperitoneally on days 1-9 relative to tumor inoculation; type: functional; settings: Mus musculus; summary of the method: as §3
P388 [16] = test: Antitumor activity against murine tumor cells, P388 in BDF1 mice administered 6.2 mg/Kg intraperitoneally on days 1,5, and 9 relative to tumor inoculation; type: functional; settings: Mus musculus; summary of the method: as §1
L1210 [17] = test: Antitumor activity against murine tumor cells L1210 in BDF1 mice administered 1.5 mg/kg intraperitoneally on days 1,5, and 9 relative to tumor inoculation; type: functional, organism-based; design: dose 1.5 mg/kg; settings: Mus musculus, at 1.5 mg/kg; summary of the method: as §1
B16 [18] = test: Antitumor activity against murine tumor cells B16 in C57BC mice administered 0.4 mg/Kg intraperitoneally on days 1-9 relative to tumor inoculation; type: functional; settings: Mus musculus; summary of the method: as §3
B16 [19] = test: Antitumor activity against murine tumor cells B16 in C57BC mice administered 12.5 mg/Kg intraperitoneally on days 1-9 relative to tumor inoculation; type: functional; settings: Mus musculus; summary of the method: as §3
MX1 [20] = test: Percent tumor weight inhibition (TWI) in athymic mice at an optimal dose of 50 mg/kg in breast MX-1 cells; type: functional, organism-based; design: dose 50 mg/kg; settings: Mus musculus
P388 [21] = test: Antitumor activity against murine tumor cells, P388 in BDF1 mice administered 100 mg/kg intraperitoneally on days 1,5, and 9 relative to tumor inoculation; type: functional, organism-based; design: dose 100 mg/kg; settings: Mus musculus, at 100 mg/kg; summary of the method: as §1
L1210 [22] = test: Antitumor activity against murine tumor cells L1210 cisplatin resistant leukemia in BDF1 mice administered mg/Kg intraperitoneally on days 1,5, and 9 relative to tumor inoculation; Inactive; type: functional; settings: Mus musculus; summary of the method: as §1
Mus musculus [23] = test: Percent tumor weight inhibition (TWI) in athymic mice at an optimal dose of 50 mg/kg in […] cells; type: functional, organism-based; design: dose 50 mg/kg
Colon 26 [24] = test: Antitumor activity against murine tumor cells Colon 26 in BALB / C mice administered 50 mg/Kg intraperitoneally on days 1,5, and 9 relative to tumor inoculation; type: functional, cell-based; settings: Mus musculus; summary of the method: as §2
L1210 [25] = test: Antitumor activity against murine tumor cells L1210 in BDF1 mice administered 100 mg/kg intraperitoneally on days 1,5, and 9 relative to tumor inoculation; type: functional, organism-based; design: dose 100 mg/kg; settings: Mus musculus, at 100 mg/kg; summary of the method: as §1

CISPLATIN gave a TWI (MX1 [1]) of 86%, an Increase (L1210 [2]) of 96% and an Increase (Colon 26 [3]) of 47%. For the same substance, the TWI (Mus musculus [4]) was 200%, the Increase (L1210 [5]) was “inactive” and the Increase (P388 [6]) was 140%. For the same substance, the Increase (B16 [7]) was 36%.

Substance “cis-Diamminedichloroplatinum (II) complex [listing 1 of 3 here]” has an S [8] of 1 mg/mL.

In the case of “cis-Diamminedichloroplatinum (II) complex [listing 2 of 3 here]”, the S [8] is reported as 0.3 mg/mL.

Substance “cis-Diamminedichloroplatinum (II) complex [listing 3 of 3 here]” has an Increase (L1210 [9]) of 39%, an Increase (M5076) of 128% and an Increase (P388 [10]) of 173%. For the same substance, the Increase (L1210 [2]) was 50%, the Increase (B16 [11]) was 53% and the Increase (Colon 26 [12]) was 59%. The Increase (Colon 26 [13]) was 39%, the Increase (B16 [14]) was 43% and the Increase (B16 [15]) was 36%. It also gave an Increase (P388 [16]) of 136%, an Increase (L1210 [17]) of 38% and an Increase (B16 [18]) of 43%.

CARBOPLATIN gave an Increase (B16 [19]) of 43%, a TWI (MX1 [20]) of 90% and an Increase (P388 [21]) of 144%. The Increase (L1210 [22]) was “inactive”, the TWI (Mus musculus [23]) was 200% and the Increase (Colon 26 [24]) was 85%. The Increase (L1210 [25]) was 35%.
